Data as given in ChEMBL document CHEMBL1127313, “The discovery of sulfonamide endothelin antagonists and the development of the orally active ETA antagonist 5-(dimethylamino)-N-(3,4-dimethyl-5-isoxazolyl)-1-naphthalenesulf onamide” (J Med Chem, 1994).

Assays:
Rattus norvegicus = assay: Antihypertensive activity administered orally at […] was determined in vivo in rats; type: functional
Method in brief: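 Uninephrectomized rats implanted with a DOCA pellet and given saline to drink develop hypertension. Single 100 µmol/kg oral dose in 5% NaHCO3 given at time 0, with a vehicle group. Mean arterial pressure followed over 24 h as % change from pre-dose control; mean ± SEM, n = 6 animals.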

A10 = assay: Ability to inhibit [125I]ET1 binding to vascular smooth muscle (vsm)- A10 cells; type: functional, cell-based; details: Rattus norvegicus
Method in brief: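 Intact rat vsm-A10 cells: confluent cells scraped, pelleted, resuspended in PBS with 0.1% glucose and 0.1% BSA. Bound and free ligand separated by filtration; bound radioactivity counted by scintillation; IC50 reported.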

[1] = molecular target: T1, Endothelin-1 receptor (Homo sapiens) (UniProt P25101); details: Oryctolagus cuniculus
T1 sequence (whole entry): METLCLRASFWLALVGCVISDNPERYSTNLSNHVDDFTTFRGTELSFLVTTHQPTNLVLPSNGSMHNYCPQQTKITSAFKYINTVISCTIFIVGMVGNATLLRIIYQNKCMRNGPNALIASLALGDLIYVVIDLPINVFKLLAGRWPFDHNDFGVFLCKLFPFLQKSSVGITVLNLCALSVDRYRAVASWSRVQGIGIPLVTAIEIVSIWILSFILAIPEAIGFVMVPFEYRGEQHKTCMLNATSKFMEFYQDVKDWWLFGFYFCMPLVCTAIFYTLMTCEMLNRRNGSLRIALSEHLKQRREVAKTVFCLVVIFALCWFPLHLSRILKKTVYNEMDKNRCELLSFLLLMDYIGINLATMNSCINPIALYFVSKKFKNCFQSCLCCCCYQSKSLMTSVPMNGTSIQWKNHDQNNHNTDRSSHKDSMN

IC50 (A10) [µM] | SMILES | other results
 | Cc1noc(NS(=O)(=O)c2cccc3c(N(C)C)cccc23)c1C [BMS-182874] | Mean arterial blood pressure (Rattus norvegicus): 45.8 mmHg
> 32 | CCCCCc1cc(NS(=O)(=O)c2ccc(N)cc2)on1 | 
> 32 | Nc1ccc(S(=O)(=O)Nc2cc(-c3ccccc3)no2)cc1 | 
 | Cc1noc(NS(=O)(=O)c2cccc3c(O)cccc23)c1C | K Bapp [1]: 100 µM
